# Measured values taken from ChEMBL document CHEMBL1124174, “Substituted benzamides. 1. Potential nondopaminergic antagonists of chemotherapy-induced nausea and emesis” (J Med Chem, 1988).
# Key:
# [1] = biological target: D(2) dopamine receptor (Canis lupus familiaris) (UniProt Q9GJU1); assay: In vivo antagonism activity against dopamine D2 receptor was measured as emesis in dog when administered subcutaneously; format: functional, organism-based
# Canis familiaris [2] = assay: In vivo antagonism of cisplatin-induced emesis in dog measured as emetic episodes, twice the dose of 3 mg/kg in 2 dogs; format: functional, Canis lupus familiaris
# Method in brief: (§1)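 Nonfasted mature male or female beagles were dosed sc twice, 30 min before and 120 min after cisplatin (3 mg/kg iv; 3 mg/mL in warm 0.9% saline, used immediately). Emesis was observed up to 5 h; events within 2 min counted as one episode. Results were given as mean emetic episodes and % protection versus a dynamic control (historical and concurrent saline means pooled). t test versus saline.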
# D(2) dopamine receptor = D(2) dopamine receptor (Rattus norvegicus, UniProt P61169); assay: In vitro antagonistic activity against Dopamine receptor D2 was evaluated for the inhibition of [3H]spiperone binding
# Method in brief: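 Rat striatal membranes were prepared by differential centrifugation in 50 mM Tris pH 7.4 at 4 °C. Membrane protein (10 mg) was incubated 15 min at 37 °C with 0.1 nM [3H]spiperone and varying competitor concentrations. Buffer: 50 mM Tris HCl pH 7.5, 0.1% ascorbic acid, pargyline, 120 mM NaCl, 5 mM KCl, 2 mM CaCl2, 1 mM MgCl2. (+)-Butaclamol defined nonspecific binding. Bound ligand was collected by filtration and scintillation counted. IC50 by log-logit regression.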
# Canis familiaris [3] = assay: In vivo antagonism of cisplatin-induced emesis in dog measured as percentage protection for twice the dose of 3 mg/kg in 2 dogs; format: functional, Canis lupus familiaris; method in brief: as §1
# Mustela putorius furo [4] = assay: In vivo antagonism of cisplatin-induced emesis in ferret measured as emetic episodes, twice the dose of 3 mg/kg and in 3 ferrets; format: functional
# Method in brief: (§2)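 Nonfasted castrated male Fitch ferrets (1–1.5 kg) had jugular catheters implanted ≥48 h earlier under anesthesia. Compounds or saline were given iv twice, 5 min before and 90 min after cisplatin (12 mg/kg iv; 12 mg/mL in warm 0.9% saline). Emesis was observed up to 4 h; events within 1 min counted as one episode. Results were given as mean emetic episodes and % protection versus a pooled historical/concurrent control. t test versus saline.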
# Mustela putorius furo [5] = assay: In vivo antagonism of cisplatin-induced emesis in ferret measured as percentage protection for twice the dose of 3 mg/kg and in 3 ferrets; format: functional; method in brief: as §2
# [6] = biological target: D(2) dopamine receptor (Rattus norvegicus) (UniProt P61169); assay: In vivo antagonism activity against D2 receptor was measured as stereotypy in rat when administered subcutaneously; format: functional, organism-based
# Method in brief: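 Male Long Evans rats (275 g) were dosed sc in dilute aqueous HCl (pH 4.5-5.5) 30 min before apomorphine (1 mg/kg sc).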
# [7] = biological target: D(2) dopamine receptor (Rattus norvegicus) (UniProt P61169); assay: In vivo antagonistic activity against dopamine D2 receptor was measured as catalepsy in rat when administered subcutaneously; format: functional, organism-based
# Method in brief: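 Male Long Evans rats (275 g) received graded sc doses in dilute aqueous HCl (pH 4.5-5.5). They were observed 180 min for catalepsy, scored when the animal stayed stationary ≥15 s on a four-cork template.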
# Canis familiaris [8] = assay: In vivo antagonism of cisplatin-induced emesis in dog measured as emetic episodes, twice the dose of 6 mg/kg in 2 dogs; format: functional, Canis lupus familiaris; method in brief: as §1
# Canis familiaris [9] = assay: In vivo antagonism of cisplatin-induced emesis in dog measured as percentage protection for twice the dose of 6 mg/kg in 2 dogs; format: functional, Canis lupus familiaris; method in brief: as §1
# Canis familiaris [10] = assay: In vivo antagonism of cisplatin-induced emesis in dog measured as emetic episodes, twice the dose of 0.3 mg/kg in 2 dogs; format: functional, Canis lupus familiaris; method in brief: as §1
# Canis familiaris [11] = assay: In vivo antagonism of cisplatin-induced emesis in dog measured as emetic episodes, twice the dose of 1 mg/kg in 2 dogs; format: functional, Canis lupus familiaris; method in brief: as §1
# Canis familiaris [12] = assay: In vivo antagonism of cisplatin-induced emesis in dog measured as percentage protection for twice the dose of 1 mg/kg in 2 dogs; format: functional, Canis lupus familiaris; method in brief: as §1
# Mustela putorius furo [13] = assay: In vivo antagonism of cisplatin-induced emesis in ferret measured as percentage protection for twice the dose of 0.3 mg/kg and in 3 ferrets; format: functional; method in brief: as §2
# Mustela putorius furo [14] = assay: In vivo antagonism of cisplatin-induced emesis in ferret measured as emetic episodes, twice the dose of 0.3 mg/kg and in 3 ferrets; format: functional; method in brief: as §2
# Canis familiaris [15] = assay: In vivo antagonism of cisplatin-induced emesis in dog measured as percentage protection for twice the dose of 0.3 mg/kg in 2 dogs; format: functional, Canis lupus familiaris; method in brief: as §1
# Mustela putorius furo [16] = assay: In vivo antagonism of cisplatin-induced emesis in ferret measured as emetic episodes, twice the dose of 1 mg/kg and in 3 ferrets; format: functional; method in brief: as §2
# Mustela putorius furo [17] = assay: In vivo antagonism of cisplatin-induced emesis in ferret measured as percentage protection for twice the dose of 1 mg/kg and in 3 ferrets; format: functional; method in brief: as §2
# Canis familiaris [18] = assay: In vivo antagonism of cisplatin-induced emesis in dog measured as emetic episodes, twice the dose of 3 mg/kg in 3 dogs; format: functional, Canis lupus familiaris; method in brief: as §1
# Sequence of D(2) dopamine receptor (Canis lupus familiaris) (Q9GJU1 whole entry): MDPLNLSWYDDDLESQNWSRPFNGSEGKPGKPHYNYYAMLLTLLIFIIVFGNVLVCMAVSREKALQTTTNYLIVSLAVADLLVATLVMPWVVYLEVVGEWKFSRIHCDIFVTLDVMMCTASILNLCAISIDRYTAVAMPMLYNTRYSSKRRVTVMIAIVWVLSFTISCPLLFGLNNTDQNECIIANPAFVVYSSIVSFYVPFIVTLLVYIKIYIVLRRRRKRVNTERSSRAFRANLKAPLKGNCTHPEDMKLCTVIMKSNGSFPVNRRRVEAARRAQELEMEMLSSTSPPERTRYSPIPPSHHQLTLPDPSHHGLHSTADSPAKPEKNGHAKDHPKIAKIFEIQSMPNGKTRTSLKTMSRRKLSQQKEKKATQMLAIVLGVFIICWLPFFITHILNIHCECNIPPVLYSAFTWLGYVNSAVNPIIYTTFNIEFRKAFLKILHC
# Sequence of D(2) dopamine receptor (P61169 whole entry): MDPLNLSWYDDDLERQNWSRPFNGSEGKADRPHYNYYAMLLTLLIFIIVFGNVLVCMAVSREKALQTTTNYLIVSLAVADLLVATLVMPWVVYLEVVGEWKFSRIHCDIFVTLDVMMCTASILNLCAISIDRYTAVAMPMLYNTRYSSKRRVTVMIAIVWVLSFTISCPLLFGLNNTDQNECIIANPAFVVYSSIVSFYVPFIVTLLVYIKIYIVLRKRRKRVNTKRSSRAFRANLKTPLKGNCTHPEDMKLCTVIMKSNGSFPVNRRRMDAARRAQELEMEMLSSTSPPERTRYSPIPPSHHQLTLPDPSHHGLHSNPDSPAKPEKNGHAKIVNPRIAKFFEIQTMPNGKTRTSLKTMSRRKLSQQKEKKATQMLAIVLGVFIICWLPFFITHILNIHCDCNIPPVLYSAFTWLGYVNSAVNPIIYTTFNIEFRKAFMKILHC
# Sequence of D(2) dopamine receptor (Rattus norvegicus) (P61169 whole entry): as above
Structure (SMILES),ED50 [1],Emetic episodes (Canis familiaris [2]),IC50 (D(2) dopamine receptor),Protection (Canis familiaris [3]),Emetic episodes (Mustela putorius furo [4]),Protection (Mustela putorius furo [5]),ED50 [6],ED50 [7],Emetic episodes (Canis familiaris [8]),Protection (Canis familiaris [9]),Emetic episodes (Canis familiaris [11]),Protection (Canis familiaris [12]),Protection (Mustela putorius furo [13]),Emetic episodes (Mustela putorius furo [14]),further results
CCN(CC)CCNC(=O)c1cc(Cl)c(N)cc1OCC1COC(C)(C)O1 (configuration not stated),> 3 mg/kg,4,> 1000 nM,68%,2,72%,> 40 mg/kg,> 40 mg/kg,–,–,–,–,–,–,–
CCN(CC)CC/N=C(\NOC)c1cc(Cl)c(N)cc1OC,> 1 mg/kg,–,> 1000 nM,–,8.3,0%,> 40 mg/kg,> 40 mg/kg,8.5,34%,–,–,–,–,–
CCC(=O)COc1cc(N)c(Cl)cc1C(=O)NCCN(CC)CC,> 3 mg/kg,–,> 1000 nM,–,0.7,90%,> 40 mg/kg,> 40 mg/kg,–,–,0,100%,0%,7.3,Emetic episodes (Canis familiaris [10]): 3
CCN(CC)CCNC(=O)c1cc(Cl)c(N)cc1OC(C)C(C)O (stereo in doubt; 8h),–,–,> 1000 nM,–,–,–,–,–,–,–,3,75%,–,–,Protection (Canis familiaris [15]; 0.3 mg/kg): 60%; Emetic episodes (Canis familiaris [10]; 0.3 mg/kg): 4.5; Protection (Mustela putorius furo [13]; 0.3 mg/kg): 37%; Emetic episodes (Mustela putorius furo [4]; 3 mg/kg): 0.3; Emetic episodes (Mustela putorius furo [14]; 0.3 mg/kg): 4.7; Emetic episodes (Mustela putorius furo [16]; 1 mg/kg): 2.3; Protection (Mustela putorius furo [17]; 1 mg/kg): 68%; Protection (Mustela putorius furo [5]; 3 mg/kg): 95%
CCN(CC)CCNC(=O)c1cc(Cl)c(N)cc1OCC(C)=O,> 3 mg/kg,–,> 1000 nM,–,0.7,90%,> 40 mg/kg,> 40 mg/kg,0.5,96%,1.5,92%,44%,4,Protection (Canis familiaris [15]): 60%; Emetic episodes (Canis familiaris [10]): 5; Emetic episodes (Mustela putorius furo [16]): 4.5; Protection (Mustela putorius furo [17]): 38%
CCN(CC)CCNC(=O)c1cc(Cl)c(N)cc1OC1CCCCC1=O (configuration not stated),> 3 mg/kg,–,> 1000 nM,–,0,100%,> 40 mg/kg,> 40 mg/kg,–,–,0,100%,62%,2.7,Protection (Canis familiaris [15]): 88%; Emetic episodes (Canis familiaris [10]): 1.5
C=CCCOc1cc(N)c(Cl)cc1C(=O)NCCN(CC)CC,> 3 mg/kg,3.5,> 1000 nM,71%,3.7,50%,> 40 mg/kg,> 40 mg/kg,–,–,–,–,–,–,–
CCCOc1cc(N)c(Cl)cc1C(=O)NCCN(CC)CC,> 3 mg/kg,–,> 1000 nM,–,2,70%,> 40 mg/kg,> 40 mg/kg,8,40%,–,–,–,–,–
CCN(CC)CCNC(=O)c1cc(Cl)c(N)cc1OC1CCCC[C@H]1OC (some centres not stated),> 3 mg/kg,–,> 1000 nM,–,1.3,82%,> 40 mg/kg,> 40 mg/kg,–,–,0,100%,77%,3.7,Protection (Canis familiaris [15]): 70%; Emetic episodes (Canis familiaris [10]): 3.5; Emetic episodes (Mustela putorius furo [16]): 1.7; Protection (Mustela putorius furo [17]): 49%
CCN(CC)CCNC(=O)c1cc(Cl)c(N)cc1OCC(=O)c1ccccc1,> 3 mg/kg,1.5,> 1000 nM,88%,0,100%,> 40 mg/kg,> 40 mg/kg,–,–,–,–,–,–,–
C=C(C)COc1cc(N)c(Cl)cc1C(=O)NCCN(CC)CC,> 3 mg/kg,4,> 1000 nM,68%,2.3,70%,> 40 mg/kg,> 40 mg/kg,–,–,–,–,–,–,–
CCN(CC)CCNC(=O)c1cc(Cl)c(N)cc1OC[C@@H](C)O (stereo in doubt; 8f),–,–,> 1000 nM,–,–,–,–,–,–,–,–,–,0%,8,Emetic episodes (Canis familiaris [10]; 0.3 mg/kg): 2; Emetic episodes (Canis familiaris [11]; 1 mg/kg): 0; Protection (Canis familiaris [12]; 1 mg/kg): 100%; Emetic episodes (Mustela putorius furo [16]; 1 mg/kg): 5.7; Protection (Mustela putorius furo [17]; 1 mg/kg): 22%
C=CCOc1cc(N)c(Cl)cc1C(=O)NCCN(CC)CC,> 1 mg/kg,–,> 1000 nM,–,0.3,95%,> 40 mg/kg,> 40 mg/kg,1,90%,3.5,72%,30%,4.7,Emetic episodes (Mustela putorius furo [16]): 3; Protection (Mustela putorius furo [17]): 56%
CCN(CC)CCNC(=O)c1cc(Cl)c(N)cc1OCC#N,> 3 mg/kg,–,> 1000 nM,63%,0.7,90%,> 40 mg/kg,> 40 mg/kg,–,–,–,–,–,–,Emetic episodes (Canis familiaris [18]): 4.7
CCN(CC)CCNC(=O)c1cc(Cl)c(N)cc1OC(C)C#N (configuration not stated),> 3 mg/kg,2.5,> 1000 nM,80%,2.7,63%,> 40 mg/kg,> 40 mg/kg,–,–,–,–,–,–,–
CCN(CC)CCNC(=O)c1cc(Cl)c(N)cc1OC/C(C)=N/OC,–,–,> 1000 nM,–,0.7,90%,> 40 mg/kg,> 40 mg/kg,3.5,71%,–,–,–,–,–
